{"source": "paper PMC2886590", "about": "(Journal of molecular biology, 2010)", "target": "MLL PHD3 finger (Homo sapiens, UniProt Q03164)", "sequence (Q03164 1565-1627)": "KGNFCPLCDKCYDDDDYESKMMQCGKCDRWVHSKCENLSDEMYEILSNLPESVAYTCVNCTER", "test": "NMR titration of histone peptides", "assay_type": "binding", "conditions": "0.2 mM 15N-labeled PHD3, 12-mer histone tail peptide, 298K", "in_short": "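PHD3 finger (residues 1565-1627, wild type or mutant) was expressed as a GST fusion in E. coli BL21(DE3) pLysS grown in 15NH4Cl minimal medium. It was affinity-purified, GST-cleaved, size-exclusion purified and held in 25 mM d11-Tris pH 6.8, 150 mM KCl, 10 mM deuterated DTT and 7% 2H2O. 12-mer histone tail peptides were added stepwise to 0.2 mM protein, and normalized chemical shift changes were tracked in 1H,15N HSQC spectra.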", "data": [{"substance": "H3K4me3: histone H3 tail peptide trimethylated at lysine 4 (biotinylated residues 1-21; 12-mer for NMR)", "values": [{"measurement": "exchange regime on NMR time scale", "value": "intermediate-to-fast exchange regime"}]}]}
